Experiments:
[1] = system: Human immunodeficiency virus 1; assay: Antiviral activity against HIV1 RF infected in human CEM-SS cells assessed as inhibition of viral replication incubated for 6 days by XTT assay; assay type: functional, organism-based
Method in brief: (§1)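 CEM-SS cells (2.5 × 10³/well) in RPMI with 10% FBS, 2 mM L-glutamine, penicillin/streptomycin; six serial compound concentrations added with HIV-1 RF titered to give 85–95% cell killing at day 6. AZT run in parallel as positive control. Incubated 6 days at 37 °C, 5% CO2; viability by XTT (OD 450/650 nm). EC50 from percent CPE reduction; SI = TC50/EC50.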

[2] = (§2) Cytotoxicity against human CEM-SS cells assessed as reduction in cell viability incubated for 6 days by […]; assay type: cell-based; conditions: CEM-SS cells, read-out: TC50
Method in brief: (§3)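 Uninfected CEM-SS cells (2.5 × 10³/well) in RPMI with 10% FBS, 2 mM L-glutamine, penicillin/streptomycin, exposed to six serial compound concentrations for 6 days at 37 °C, 5% CO2. Viability read by XTT staining (OD 450/650 nm); TC50 derived from percent viability of uninfected drug-control wells.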

[3] = Prodrug activation in human PBMC cells assessed as 2-(3-amino 3-oxopropylcarbamoyl)benzenethiolate formation; assay type: cell-based
[4] = Selectivity index, ratio of TC50 for human CEM-SS cells to EC50 for HIV1 RF infected in human CEM-SS cells; assay type: toxicity, cell-based; conditions: for selectivity ratio: CEM-SS cells, read-out: Selectivity Index; method in brief: as §1
[5] = Drug metabolism of compound in glutathione assessed as 2-(3-amino 3-oxopropylcarbamoyl)benzenethiolate formation
[6] = Drug metabolism of compound in nucleophilic proteinogenic cysteines assessed as 2-(3-amino 3-oxopropylcarbamoyl)benzenethiolate formation
[7] = system: CEM-SS; assay: as §2; assay type: cell-based; conditions: cem-ss, 144 h, read-out: TC50 (the source's name); method in brief: as §3
[8] = Dissociation constant, pKa of compound; assay type: physicochemical
[9] = Drug metabolism of compound in phosphate buffer incubated for 12 hrs in presence of acetyl-1,2,13C2 CoA by 13C-NMR spectrometric method
Method in brief: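 Thiol and acetyl-1,2-13C2 CoA at 10:1 stoichiometric ratio incubated in degassed (helium-sparged) 0.1 M phosphate buffer pH 7.0 (4:1 H2O/D2O) with 2% DMF, 37 °C, 12 h in a sealed NMR tube. Equilibrium confirmed by 13C NMR monitoring; equilibrium constant for thiol–thioester exchange determined from spectra.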

[10] = Human immunodeficiency virus 1, RF, CEM-SS, 144 h

Row | SMILES | EC50 [1, 10] [µM] | CC50 at 144 h [2] [µM] | selectivity ratio [4] | also measured
1 | CCCC(=O)OCSc1c(F)cccc1C(=O)NCCC(N)=O | > 100 | – | – | –
2 | CCCC(=O)OCSc1ccccc1C(=O)NCCC(N)=O | 2.4 | > 100 | – | Drug metabolism [3]: Metabolite_Detected
3 | CCCC(=O)OCSc1ccccc1C(=O)N(C)CC(=O)N(C)C | > 100 | 57.3 | – | –
4 | NC(=O)CCNC(=O)c1cccc(S)c1 | > 100 | > 100 | – | –
5 | CCCC(=O)OCSc1ccccc1C(=O)NCC(=O)NCc1ccccc1 | 4.8 | 29.3 | 6.1 | –
6 | CCCC(=O)OCSc1ccccc1C(N)=O | > 100 | 12.4 | – | –
7 | CCCC(=O)OCSc1ccccc1C(=O)Nc1ccccc1C(N)=O | 5.1 | 50.1 | 9.82 | –
8 | CCCC(=O)OCSc1c(C)cccc1C(=O)NCCC(N)=O | > 100 | – | – | –
9 | CCCC(=O)OCSc1ccccc1C(=O)NCC(=O)NC | 1.4 | > 100 | > 71.4 | –
10 | CCCC(=O)OCSc1ccccc1C(=O)NCCCCCCNC(C)=O | 1.5 | 8 | 5.33 | –
11 | CCCC(=O)OC[Se]c1ccccc1C(=O)NCCC(N)=O | 8.6 | 10.5 | 1.22 | –
12 | CC(=O)Sc1ccccc1C(=O)NCCC(N)=O | – | – | – | Ka [5]: 84 M⁻¹ s⁻¹; Ka [6]: 84 M⁻¹ s⁻¹
13 | CCCC(=O)OCSc1ccccc1C(=O)OCC(N)=O | > 100 | 82.1 | – | –
14 | CCCC(=O)OCSc1ccccc1C(=O)NCCNC(C)=O | 2.6 | 91.9 | 35.3 | –
15 | CCCC(=O)OCSc1ccccc1C(=O)NCC(=O)NC(C)(C)C | 9.1 | 46.8 | 5.14 | –
16 | CCCC(=O)OCSc1ccccc1C(=O)NCC(=O)N(C)C | 4.7 | 38.3 | 8.15 | –
17 | CCCC(=O)OCSc1ccc(OC)cc1C(=O)NCCC(N)=O | 1.5 | > 100 | – | –
18 | CCCC(=O)OCSc1ccccc1C(=O)NCCCCC(N)=O | 3.7 | 51.7 | 14 | –
19 | CCCC(=O)OCSc1ccccc1C(=O)N[C@@H]1CCC[C@@H]1C(N)=O | 1.8 | 90 | 50 | –
20 | CCCC(=O)OCSc1ccccc1C(=O)NCCCCCC(N)=O | 3.1 | 16.3 | 5.26 | –
21 | CCCC(=O)OCSc1ccccc1C(=O)NCC(N)=O | 2.9 | > 100 | – | –
22 | CCCC(=O)OCSc1ccccc1C(=O)NCC(=O)NCC(=O)OC | 4.9 | > 100 | > 20.4 | –
23 | CCCC(=O)OCSc1ccccc1C(=O)NCCCNC(C)=O | 1.1 | 21.1 | 19.2 | –
24 | CCCC(=O)OCSc1ccccc1C(=O)NCCCC(N)=O | 1.2 | 56.6 | 47.2 | –
25 | CCCC(=O)OCSc1ccccc1C(=O)NCC(=O)NC(C)C | 5 | 92 | 18.4 | –

Row | SMILES | EC50 [1, 10] [µM] | CC50 at 144 h [2] [µM] | selectivity ratio [4] | also measured
26 | CCCC(=O)OCSc1ccccc1C(=O)NCC(=O)NCC(N)=O | 27.5 | > 100 | > 3.64 | –
27 | CCCC(=O)OC[Se]c1ccccc1C(=O)NCC(N)=O | > 100 | 6.8 | – | –
28 | CCCC(=O)OCSc1ccccc1C(=O)NC1(C(N)=O)CCCC1 | < 8.2 | > 100 | – | –
29 | CCCC(=O)OCSc1ccccc1C(=O)NCC(=O)OC | > 100 | 27.3 | – | –
30 | CCCC(=O)OCSc1ccccc1C(=O)N[C@H]1CCC[C@H]1C(N)=O (racemic) | 5.32 | 89.9 | 16.9 | –
31 | CCCC(=O)OCSc1ccccc1C(=O)N[C@H]1CCC[C@@H]1C(N)=O (racemic) | – | 31.2 | – | EC50 [1]: 0.9 µM; Selectivity Index [4]: 34.7
32 | CCCC(=O)OCSc1ccccc1C(=O)N[C@@H]1CCC[C@H]1C(N)=O | 1.7 | 43.7 | 25.7 | –
33 | CCCC(=O)OCSc1ccccc1C(=O)N(C)CC(N)=O | > 100 | 55.3 | – | –
34 | CCCC(=O)OCSc1ccccc1C(=O)N[C@H]1CCC[C@@H]1C(N)=O | – | – | – | EC50 [1]: 2.9 µM; CC50 [7]: 43.3 µM; Selectivity Index [4]: 15
35 | NC(=O)CCNC(=O)c1ccccc1S | – | – | – | pKa [8]: 5.83; Ke [9]: 0.0023
36 | CCCC(=O)OCSc1ccccc1C(=O)Nc1cccc(C(N)=O)c1 | 1.2 | 17.5 | 14.6 | –
37 | CCCC(=O)OCSc1ccccc1C(=O)NCCCCCNC(C)=O | 3.9 | 9.2 | 2.36 | –
38 | CCCC(=O)OCSc1ccccc1C(=O)NCCCCCCC(N)=O | 1 | 10.4 | 10.4 | –
39 | CCCC(=O)OCSc1ccccc1C(=O)NC | > 100 | 5.7 | – | –
40 | CCCC(=O)OCSc1ccccc1C(=O)N[C@H]1CCC[C@H]1C(N)=O | – | – | – | EC50 [1]: 3 µM; CC50 [7]: 84.8 µM; Selectivity Index [4]: 28.3
41 | CCCC(=O)OCSc1ccccc1C(=O)N1CCC[C@H]1C(N)=O | > 100 | > 100 | – | –
42 | CCCC(=O)OCSc1ccccc1C(=O)Nc1ccc(C(N)=O)cc1 | 1.6 | 39 | 24.4 | –
43 | CCCC(=O)OCSc1ccccc1C(=O)NCCCCNC(C)=O | 0.57 | 17.4 | 30.5 | –
44 | CCCCCNC(=O)CNC(=O)c1ccccc1SCOC(=O)CCC | 10.3 | 24.8 | 2.41 | –
45 | CCCC(=O)OCSc1ccccc1CC(=O)NCC(N)=O | > 100 | > 100 | – | –
46 | CCCC(=O)OCSc1ccccc1C(=O)N(C)CC(=O)NC | > 100 | 62.5 | – | –
47 | CCCC(=O)OCSc1ccc(OC(F)(F)F)cc1C(=O)NC(C)(C)C(N)=O | – | < 56.1 | – | –
48 | C#CCNC(=O)CNC(=O)c1ccccc1SCOC(=O)CCC | 4.7 | 95.4 | 20.3 | –
49 | CCCC(=O)OCSc1ccccc1C(=O)NCC(=O)NCCN(C)C | 6.6 | 76.9 | 11.6 | –

Reference: ChEMBL document CHEMBL4364289, “The structure-activity profile of mercaptobenzamides' anti-HIV activity suggests that thermodynamics of metabolism is more important than binding affinity to the target” (Eur J Med Chem, 2019)
